Assay outcomes (PubChem)
Compounds with a hit are over-represented: about 5.8% of the library has one in this group of screens.
Pf Dd2 growth: P. falciparum Dd2 growth inhibition. SYBR Green, 72 h; hits give low values. activity change, % at 10 µM. 2.3% of 94,000 active. AID 1159554; in the data active = activity change below about -80%; inconclusive = no clear call, values can overlap the other calls
KDM4C inh: inhibitors of human demethylase GASC-1 KDM4C; Q9H3R0; GST-KDM4C 2-372, H3K9me3 peptide, LANCE TR-FRET; inhibition, % at 12.5 µM; 0.15% of 96,000 active; AID 720574;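 active = mean replicate inhibition above about 25%, with at least 55% of replicates also reaching it, limit read from the data, passing the limit was not always enough; inconclusive = only one of those two conditions met; inactive = neither condition met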
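System: N-terminal GST-fused human GASC-1 (KDM4C) fragment, residues 2-372 / Amount: 10 nM GST-KDM4C in enzyme reaction / Also added: H3K9me3 peptide with Fe(II)/2OG / Times: 30 min demethylation and 1 h detection at room temperature / Signal: LANCE TR-FRET / Read-out basis: Fall in 671/618 emission ratio as inhibition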
IDH1 mut inh: blocks human IDH1 R132H reductase activity. AID 624101. diaphorase/resazurin fluorescence, 60 min. 0.18% of 70,000 active. inhibition, % at 10 µM. O75874; in the data active = inhibition above about 34%; inconclusive = no clear call, values can overlap the other calls; inactive = below about 11%;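 note: 0% = DMSO and 100% = no enzyme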
Target sequence (O75874 whole entry R132H): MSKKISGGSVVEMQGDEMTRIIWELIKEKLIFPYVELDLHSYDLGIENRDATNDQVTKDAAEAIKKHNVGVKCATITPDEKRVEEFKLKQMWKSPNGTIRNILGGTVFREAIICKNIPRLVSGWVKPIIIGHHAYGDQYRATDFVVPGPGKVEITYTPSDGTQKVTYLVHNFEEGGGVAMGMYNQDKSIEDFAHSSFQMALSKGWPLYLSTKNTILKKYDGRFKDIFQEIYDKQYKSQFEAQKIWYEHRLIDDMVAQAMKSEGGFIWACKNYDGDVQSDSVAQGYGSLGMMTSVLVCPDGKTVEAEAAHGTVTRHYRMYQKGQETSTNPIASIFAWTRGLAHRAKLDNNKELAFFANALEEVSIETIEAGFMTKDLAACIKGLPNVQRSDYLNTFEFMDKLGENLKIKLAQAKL
T cruzi growth: blocks T. cruzi growth in NIH3T3 culture | T. cruzi beta-gal in NIH3T3, GalScreen luminescence, 90 h | inhibition, % at 8.34 µM | 5.9% of 77,000 active | AID 624255;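 active = mean inhibition above about 93%, with at least 55% of replicates each passing it, limit read from the data, passing the limit was not always enough; inconclusive = only one of those two conditions holds; inactive = neither condition holds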
* marks the source's active call; other numbers are inactive results; ? = inconclusive; . = no result given; ! = a repeat was not active.

SMILES	Pf Dd2 growth	KDM4C inh	IDH1 mut inh	T cruzi growth
COc1ccc(S(=O)(=O)N(C)C[C@@H]2OCCCC[C@H](C)Oc3ccc(NC(=O)Nc4cccc5ccccc45)cc3C(=O)N([C@H](C)CO)C[C@H]2C)cc1	-86*	-1	0	12
O=C(Cn1cc(C(=O)c2ccccc2F)c2ccccc21)NCC1CCCO1 (centres undefined)	.	.	0	.
COC(=O)COc1ccc(NC(=O)c2ccc(OC)c([N+](=O)[O-])c2)cc1	.	.	8	.
C[C@H]1CN([C@@H](C)CO)C(=O)c2cc(NS(=O)(=O)c3ccc(F)cc3)ccc2O[C@@H]1CN(C)S(=O)(=O)c1ccc(Cl)cc1	-21	-1	-1	27
Cc1ccccc1NC(=O)c1ccc(OCC(=O)Nc2ccccc2C(F)(F)F)cc1	.	.	0	.
C[C@@H]1CN([C@@H](C)CO)C(=O)c2cc(NS(=O)(=O)c3ccc(F)cc3)ccc2O[C@H]1CN(C)Cc1ccc(C(=O)Nc2ccccc2N)cc1	-85*	1	0	.
Cc1cc(C)cc(NC(=O)CSc2nc3ccccc3s2)c1	.	.	0	.
CCC(=O)N(C)C[C@@H]1Oc2cc(C#CC3CCCCC3)ccc2S(=O)(=O)N([C@H](C)CO)C[C@H]1C	-37	-4	.	82
O=C(N=NC=C1C=CN(O)C=C1)c1ccccc1O	.	.	0	.
COc1cc(S(=O)(=O)Nc2ccncc2)c(OC)cc1Cl	.	.	0	.
C[C@@H]1CN([C@@H](C)CO)S(=O)(=O)c2ccc(C#Cc3ccc(F)cc3)cc2O[C@@H]1CN(C)C(=O)NC1CCCCC1	28	3	.	82
C[C@H]1CN([C@@H](C)CO)C(=O)c2c(c3ccccc3n2C)-c2ccccc2CO[C@H]1CN(C)S(=O)(=O)c1ccccc1	-84*	-1	.	65
C/C=C(\C)C(=O)O[C@H]1[C@H](OC(C)=O)[C@@]2(CO)C(CC1(C)C)C1=CCC3[C@@]4(C)CC[C@H](O[C@@H]5O[C@H](C(=O)O)[C@@H](O)[C@H](O[C@@H]6O[C@H](CO)[C@H](O)[C@H](O)[C@H]6O[C@@H]6O[C@@H](C)[C@H](O)[C@@H](O)[C@H]6O)[C@H]5O[C@@H]5O[C@H](CO)[C@@H](O)[C@H](O)[C@H]5O)C(C)(C)C4CC[C@@]3(C)[C@]1(C)C[C@H]2O (some centres undefined)	.	.	3	.
C[C@@H]1CN([C@@H](C)CO)C(=O)c2cc(NC(=O)Nc3ccc4c(c3)OCO4)ccc2O[C@@H](C)CCCCO[C@@H]1CN(C)Cc1ccc2c(c1)OCO2	?	0	-1	.
C[C@H]1CN([C@@H](C)CO)S(=O)(=O)c2ccc(C#Cc3ccccc3F)cc2O[C@H]1CN(C)C(=O)c1ccc2c(c1)OCO2	-88*	3	.	.
C[C@@H]1CN([C@H](C)CO)C(=O)c2cccc(NS(=O)(=O)c3ccccc3)c2O[C@H]1CN(C)Cc1ccc(-c2ccccc2)cc1	-91*	1	2	-87
COc1ccc(NC(=O)N2CCC3(CC2)CN(CC2CC2)[C@H](CO)c2c3c3ccc(OC)cc3n2C)cc1	-85*	0	.	.
COc1ccc(S(=O)(=O)N(C)C[C@H]2Oc3c(NC(=O)Nc4ccccc4)cccc3C(=O)N([C@@H](C)CO)C[C@H]2C)cc1	-90*	2	1	47
Cc1ccc(S(=O)(=O)N(C)C[C@H]2OCCCC[C@H](C)Oc3ccc(NC(=O)Nc4cccc5ccccc45)cc3C(=O)N([C@@H](C)CO)C[C@H]2C)cc1	-82*	.	.	.
O=C(NO)c1ccc(C(=O)N/N=C/c2ccc(O)cc2Br)cc1	.	.	1	.
COc1cccc(CN2CC3(CCN(Cc4ccccn4)CC3)c3c([nH]c4cc(OC)ccc34)[C@@H]2CO)c1	-89*	2	.	.
O=C1Oc2cc(O)cc(O)c2[C@@H](c2ccc(O)cc2)[C@H]1[C@H]1C(=O)Oc2cc(O)cc(O)c2[C@H]1c1ccc(O)cc1	.	.	52*	.
N#C[C@@H]1[C@H](c2ccc(-c3cccc(F)c3)cc2)[C@@H](CO)N1C(=O)NC1CCCC1	-87*	-2	.	78
C[C@H](CO)N1C[C@H](C)[C@@H](CN(C)CC2CCCCC2)Oc2ccc(NC(=O)Nc3ccc(F)cc3)cc2CC1=O	-90*	0	0	50
Cc1nc(SCC(=O)Nc2ccc(Br)cc2)n[nH]1	.	.	0	.
SMILES	Pf Dd2 growth	KDM4C inh	IDH1 mut inh	T cruzi growth
C[C@H]1CN([C@@H](C)CO)C(=O)c2c(c3ccccc3n2C)-c2ccccc2CO[C@@H]1CN(C)C(=O)Nc1ccc(-c2ccccc2)cc1	-89*	-4	.	.
CCC(=O)N1CC2(C1)CN(Cc1cc(F)ccc1F)[C@H](CO)c1[nH]c3cc(OC)ccc3c12	-90*	-2	.	.
O=C(NCCCN1CCOCC1)c1cnn2c(C(F)(F)F)cc(-c3ccccc3)nc12	.	.	0	.
C[C@H](CO)N1C[C@H](C)[C@H](CN(C)C(=O)Nc2cc(F)ccc2F)Oc2cc(/C=C/c3ccccc3)ccc2S1(=O)=O	-88*	-1	0	.
C[C@@H]1CN([C@H](C)CO)C(=O)c2cc(NC(=O)CCCCCC(=O)Nc3ccccc3N)ccc2O[C@@H](C)CCCCO[C@@H]1CN(C)S(=O)(=O)c1ccc(Cl)cc1	-78	0	0	79
CC(C)NC(=O)N1[C@@H](CO)[C@@H](c2ccccc2)C12CN(Cc1ccc(F)cc1)C2	-84*	-3	.	.
COc1cccc(CNC(=O)[C@@H]2[C@@H](CO)[C@@H]3Cn4c(ccc(C5=CCCC5)c4=O)[C@@H]3N2CC2CC2)c1	-9	11	.	37
CCc1cc(=O)oc2cc(OCc3cc(C(=O)OC)oc3C)ccc12	.	.	0	.
CCCc1cn([C@@H]2C[C@@H]3O[C@H](CO)CC[C@@H]3O[C@@H]2CCc2ccc(-c3cccc(OC)c3)cc2)nn1	-87*	.	.	.
O=C(C[C@H]1CC[C@@H]2[C@H](COC[C@@H](O)CN2C(=O)Nc2ccc3c(c2)OCO3)O1)N1CCN(c2ccccc2)CC1	-88*	-2	.	.
COc1ccccc1S(=O)(=O)N(C)C[C@H]1OCc2ccccc2-c2c(n(C)c3ccccc23)C(=O)N([C@@H](C)CO)C[C@@H]1C	-87*	-4	.	72
COc1ccc2c3c([nH]c2c1)[C@H](CO)N(CC1CC1)CC31CCN(Cc2ccccc2F)CC1	-85*	-2	.	.
O=S(=O)(c1ccc(-c2ccccc2)cc1)N1C[C@@H]2N[C@H](C1)C2c1ccc(-c2ccccc2)cc1 (some centres undefined)	-87*!	0	.	.
COc1ccccc1C(=O)Nc1ccc2c(c1)OC[C@H](C)NC[C@@H](C)[C@@H](OC)CN(C)C2=O	9	68*	?	-55
C[C@H]1CN([C@@H](C)CO)S(=O)(=O)c2ccc(C#CC3CCCCC3)cc2O[C@H]1CN(C)C(=O)Cc1ccncc1	-18	-1	.	42
Cc1cccc(-c2ccc([C@H]3[C@@H](CO)N4CCCCN(Cc5ccncc5)C[C@H]34)cc2)c1	-51	3	.	86
